Screening data deposited in PubChem by Broad Institute.
INS-1E GSIS act = GLuc luminescence reporter in INS-1E cells, primary screen for activators of glucose-dependent secretion of insulin; INS-1E GLuc reporter insulin secretion, 2-3 h; activation, % at 16.6 µM; 370,000 compounds, 0.61% hits;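 active means lowest replicate activation of at least 40%, so every replicate reaches that level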;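 further: 0% = median of neutral control wells and 100% = median of IBMX positive control wells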
CDK5 inh = CDK5/p35 (human) kinase inhibition; Q00535+Q15078; Recombinant CDK5/p35, ADP-Glo luminescence, 60 min; inhibition, % at 10 µM; 330,000 compounds, 0.01% hits;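 active means highest replicate inhibition of at least 50% and at least 75% of replicates reaching 50%; inconclusive means only one of the two criteria met; inactive means both criteria failed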;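 further: plate controls were DMSO neutral control for no effect and GW8510 at 10 µM for full effect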
Target sequence (Q00535 whole entry, looked up): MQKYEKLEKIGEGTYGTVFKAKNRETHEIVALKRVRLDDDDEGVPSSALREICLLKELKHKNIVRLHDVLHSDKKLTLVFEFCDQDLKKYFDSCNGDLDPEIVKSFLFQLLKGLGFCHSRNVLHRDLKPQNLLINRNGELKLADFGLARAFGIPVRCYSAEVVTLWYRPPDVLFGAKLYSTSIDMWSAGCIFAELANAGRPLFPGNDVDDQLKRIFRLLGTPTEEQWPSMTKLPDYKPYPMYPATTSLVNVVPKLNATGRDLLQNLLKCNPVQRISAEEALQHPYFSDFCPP
Target sequence (Q15078 whole entry, looked up): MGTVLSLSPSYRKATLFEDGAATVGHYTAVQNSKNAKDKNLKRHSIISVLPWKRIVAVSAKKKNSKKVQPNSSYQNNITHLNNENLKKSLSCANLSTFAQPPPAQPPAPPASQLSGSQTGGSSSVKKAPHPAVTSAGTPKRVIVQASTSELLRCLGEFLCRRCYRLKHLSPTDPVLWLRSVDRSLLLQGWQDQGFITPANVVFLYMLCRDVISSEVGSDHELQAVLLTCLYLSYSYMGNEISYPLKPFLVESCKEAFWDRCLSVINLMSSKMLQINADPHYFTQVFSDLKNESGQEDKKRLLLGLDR
dFosB activator = mouse delta FosB homodimer activation; P13346; purified delta FosB, TAMRA-CDK5 oligo fluorescence polarization; percent of positive-control signal above neutral wells; activation, % at 25 µM; 340,000 compounds, 0.99% hits; AID 493131;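 active means mean activation above about 17%, with every replicate also reaching it, limit read from the data, passing the limit was not always enough; inconclusive means only one of the two conditions met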
Cneo AK release = Cryptococcus neoformans lysis via adenylate kinase release; C. neoformans lysis, adenylate kinase release luminescence, 4 h; normalised: neutral wells 0, clomiphene wells 100; 360,000 compounds, 0.2% hits; lysis activity, % at 15 µM;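 active means mean lysis activity across replicates of at least 80%, whatever share of replicates individually reach that level; inactive means mean lysis activity below 80%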
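Material – log-phase Cryptococcus neoformans yeast cells · Input – 5 × 10^6 yeast cells/mL · Medium – fresh YPD growth medium · Doses – single compound concentration per well · Timing – static 4 h at 37 °C with compound, 1 h detection · Detection – adenylate kinase release luminescence · Read-out – signal increase indicating cell lysis · Control set – Clomiphene as positive lysis control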
PAX8 inh HTS = inhibitors of PAX8 transcriptional activity in RMG-I cells; 360,000 compounds, 1.2% hits; inhibition, % at 12.6 µM; RMG-I TPO-luciferase reporter, SteadyGlo, 24 h; AID 652154;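 active means mean replicate inhibition at least 60% with every replicate also reaching 60%; inconclusive means only one of the two criteria is met; inactive means mean below 60% and not all replicates reaching 60%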;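 further: luciferase light reporting Pax8 driven TPO promoter activity; plate controls were median of neutral control wells for no effect and mitoxantrone controls for full effect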
Env fusion inh = HIV envelope-mediated fusion inhibition. HeLa-JRFL Env/CEM21 cell fusion, luciferase. inhibition, % at 12.3 µM. 360,000 compounds, 1.1% hits. AID 651610;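 active means mean replicate inhibition score of at least 50 and every replicate individually at or above 50; inconclusive means only one of the two criteria met; inactive means mean below 50 and not all replicates reaching 50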;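 further: 0% = plate neutral controls and 100% = maraviroc near 300 nM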
The depositor's hits bear a star; u = inconclusive; x = no result shown; [ ] = another dose, or the depositor's remark. A selection: hits, their analogues and other compounds. The true share with any hit is near 2.9%.

SMILES | INS-1E GSIS act | CDK5 inh | dFosB activator | Cneo AK release | PAX8 inh HTS | Env fusion inh
O=C(C[C@H]1CC[C@H]2[C@@H](COC[C@@H](O)CN2S(=O)(=O)c2cccc(F)c2)O1)Nc1ccccc1 | 14 | x | x | 0 | x | x
Cc1ccc(/C=C2\SC(=S)N(CCCC(=O)NNC(=O)c3ccccc3O)C2=O)cc1 | 5 | 0 | 9 | -1 | 64* | 96*
C[C@@H]1CCCCO[C@H](CN(C)Cc2ccc(C(F)(F)F)cc2)[C@H](C)CN([C@H](C)CO)C(=O)c2cc(NS(=O)(=O)c3cccs3)ccc2O1 | -20 | x | x | 0 | 99* | 60*[16.7 µM]
Cn1cnc(S(=O)(=O)N2CC[C@@H]3[C@H]2c2cc(C#Cc4ccccc4F)ccc2N[C@@H]3CO)c1 | -5 | x | x | -2 | 14 | x
Cc1noc(C)c1NC(=O)Nc1ccc2c(c1)C(=O)N([C@@H](C)CO)C[C@H](C)[C@@H](CN(C)S(=O)(=O)c1ccccc1)O2 | 3 | x | x | x | x | 7[16.7 µM]
O=C(NCc1ccncc1)C1Cc2c(-c3ccc4c(c3)OCO4)ccnc2O1 (configuration not stated) | 8 | x | x | 1 | 12 | 12
C=CCOC(=O)C1=C(C)NC(SCC(=O)Nc2nccs2)=C(C#N)C1c1ccc(Cl)cc1 (configuration not stated) | -24 | 1 | -11 | 0 | 4 | 103*
COC(=O)c1cccc(CC2(C)C(=O)Nc3cc(-c4ccccc4Cl)ccc32)c1 (configuration not stated) | 6 | x | x | -2 | -117 | 90*
CN1C(=O)c2cc(NS(=O)(=O)c3ccc(Cl)cc3)ccc2OC[C@H]2O[C@@H](CC(=O)N3CCc4ccccc4C3)CC[C@@H]21 | -14 | x | x | 0 | 74* | 6[16.7 µM]
O=C(Oc1ccc(/C=N/NC(=O)c2ccccc2F)cc1)c1ccccc1 | -3 | -2 | 17* | 4 | -66 | -8
CCCCC(=O)NC(c1ccc(Cl)cc1)c1ccc2cccnc2c1O (configuration not stated) | -1 | -1 | -6 | 4 | 73* | -26
C[C@H]1CCCCO[C@H](CN(C)Cc2ccc(C(F)(F)F)cc2)[C@@H](C)CN([C@@H](C)CO)C(=O)c2cc(NS(=O)(=O)c3ccc(Cl)cc3)ccc2O1 | -19 | x | x | 3 | 93* | 16[16.7 µM]
COc1ccc(N(C(=O)c2snc(C(N)=O)c2N)C(C(=O)NCc2ccccc2)c2ccc(F)cc2)c(OC)c1 (configuration not stated) | -2 | -2 | 25* | 9 | 19 | -16
COc1cc(C#CC#CCN2CCCCC2)ccc1O | 44* | -3 | -2 | -1 | x | -42
COc1cccc(-c2sc3ccc(OC)cc3c2-c2ccc(O)cc2)c1 | -10 | 0 | 2 | 6 | -16 | 9
COc1ccc(CN(C)C[C@H]2Oc3c(NS(C)(=O)=O)cccc3C(=O)N([C@H](C)CO)C[C@H]2C)cc1 | 20 | x | x | 9 | -4 | 3[16.7 µM]
O=C(N[C@H]1CC[C@H](CCNS(=O)(=O)c2ccccc2Cl)O[C@@H]1CO)c1ccc(F)cc1 | -1 | x | x | -6 | 4 | -2[16.7 µM]
C[C@@H]1CCCCO[C@H](CN(C)Cc2ccc(C(F)(F)F)cc2)[C@H](C)CN([C@@H](C)CO)C(=O)c2cc(NS(=O)(=O)c3cccs3)ccc2O1 | -21 | x | x | 0 | 93* | u
Cc1cc(N2CCC(C(=O)N3CCN(c4cccc(C)c4C)CC3)CC2)n2ncnc2n1 | -3 | 0 | -16 | 8 | x | 67*
CO[C@@H](CN(C)Cc1ccc2c(c1)OCO2)[C@@H](C)CN(C(=O)c1ccccc1)[C@@H](C)CO | -1 | x | x | 0 | x | x
C[C@@H]1CCCCO[C@@H](CN(C)CC2CCCCC2)[C@@H](C)CN([C@@H](C)CO)C(=O)c2cc(NC(=O)Nc3ccc(F)cc3)ccc2O1 | -20 | x | x | 56 | -15 | 1[16.7 µM]
O=C(C[C@H]1C=C[C@@H](NC(=O)c2ccccn2)[C@H](CO)O1)NCc1cccc(F)c1 | 7 | x | x | -3 | -9 | -5[16.7 µM]
CN(C)S(=O)(=O)c1cccc(NC(=O)CSc2nc3c(cc2C#N)C(=O)CC(C)(C)C3)c1 | 0 | 1 | -11 | x | u | 70*
CC(C)NC(=O)Nc1ccc2c(c1)CC(=O)N([C@@H](C)CO)C[C@@H](C)[C@@H](CN(C)S(=O)(=O)c1ccc(Cl)cc1)O2 | 3 | x | x | 102* | -1 | x
COc1ccc(CN(C)C[C@@H]2OCCCC[C@H](C)Oc3ccc(NS(=O)(=O)c4ccc(OC)cc4)cc3C(=O)N([C@@H](C)CO)C[C@H]2C)cc1 | -14 | x | x | x | 8 | x
SMILES | INS-1E GSIS act | CDK5 inh | dFosB activator | Cneo AK release | PAX8 inh HTS | Env fusion inh
CC(C)n1nc(C(=O)Nc2ccccc2N2CCOCC2)c2ccccc2c1=O | 120* | 1 | 1 | x | -12 | 10
N#Cc1cccc(C#N)c1N1CCC(C#N)CC1 | 4 | 0 | 1 | x | -17 | -1
C[C@@H]1CCCCO[C@@H](CN(C)Cc2ccc(Cl)c(Cl)c2)[C@H](C)CN([C@H](C)CO)C(=O)c2cc(NS(=O)(=O)c3ccc(F)cc3)ccc2O1 | -18 | x | x | 27 | 85* | 30[16.7 µM]
C[C@H](CO)N1C[C@H](C)[C@H](CN(C)Cc2ccc3c(c2)OCO3)Oc2ccc(NC(=O)Nc3cccc4ccccc34)cc2C1=O | -23 | x | x | 0 | 94* | 16[16.7 µM]
CCCCNS(=O)(=O)c1ccc(NC(=O)C(Sc2ccccc2)c2ccccc2)cc1 (configuration not stated) | -31 | 0 | -7 | 2 | 72* | x
CC(C(=O)c1ccc(-c2ccccc2)cc1)[n+]1ccccc1 (configuration not stated) | x | -1 | -3 | -2 | 50 | 46*
C[C@@H]1CN([C@H](C)CO)C(=O)Cc2cc(NS(=O)(=O)c3ccccc3)ccc2O[C@H]1CN(C)Cc1ccc(C(=O)O)cc1 | 19 | x | x | x | x | 5[16.7 µM]
CC(C)(C)c1nc2ccccc2c2nnc(SCC(=O)Nc3nccs3)n12 | 77* | 1 | -13 | -1 | x | 25
CCCn1c(C)nc2c(c1=O)c1nc3ccccc3nc1n2CCC1=CCCCC1 | 61* | -1 | -29 | 2 | x | -23
COc1ccc(-c2cnc3c(NC=O)cc(-c4cc(OC)c(OC)c(OC)c4)cn23)cc1OC | 10 | x | x | 0 | 31 | 7
CC(=O)c1cc(-c2ccccc2)n(CC(=O)NC2CCCC2)c1C | x | 0 | -6 | 3 | x | -12
COc1ccc(C(=O)Nc2ccc3c(c2)OC[C@@H](C)NC[C@@H](C)[C@@H](OC)CN(C)C3=O)cc1 | 12 | x | x | 7 | x | -17[16.7 µM]
COc1ccc(C2=Nn3c(nnc3-c3ccccc3F)SC2)cc1OC1CCOC1 (configuration not stated) | 45* | -2 | -12 | 1 | -13 | -40
O=C(C[C@@H]1C=C[C@H](NC(=O)c2ccccc2)[C@H](CO)O1)NCc1ccc(Oc2ccccc2)cc1 | 5 | x | x | 15 | 26 | 61*[16.7 µM]
COc1ccc(-c2csc3ncnc(N4CCN(S(=O)(=O)c5ccc(C)cc5)CC4)c23)cc1 | -3 | 1 | 0 | x | -7 | 63*
COc1ccc2c(c1OC)C(=O)N1c3ccccc3SC21 (configuration not stated) | 115* | 3 | -6 | -1 | x | x
Cc1cc(N/N=C/c2ccccc2)nc(NCc2ccccc2)n1 | -23 | 0 | 38* | -9 | -69 | -16
COc1ccc(-c2nc3cc(NC(=S)NC(=O)Cc4ccccc4)ccc3o2)cc1 | 4 | -1 | -5 | -1 | -132 | x
CNC[C@H]1Oc2cc(C#Cc3cccc(F)c3)ccc2S(=O)(=O)N([C@@H](C)CO)C[C@H]1C | 24 | x | x | 0 | x | -32[16.7 µM]
CCOc1ccccc1-n1nnnc1SCC(=O)N1CCCC1=O | 51* | 1 | -9 | -4 | 9 | x
